Jurkat NFkB inh = inhibitors of induced NF-kB luciferase reporter, primary screen, TCR NF-kB activation inhibitor project, cell-based, luminescence, uHTS; Jurkat, PMA/ionomycin-induced NF-kB luciferase reporter; inhibition, % at 4 µM; actives 0.53% (n = 330,000); AID 435003, 2010; in the data active = inhibition above about 50%
XBP1 UPR activ = activators of adaptive XBP1 UPR arm, primary screen, cell-based, CHO-XBP1 luciferase reporter, luminescence, uHTS; IRE1-XBP1 UPR activation; percent of tunicamycin response, DMSO as zero; activation, % at 20 µM; AID 463104, 2010; actives 0.33% (n = 330,000);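 active = versus positive control, 20 µM dose yields 30% or more activation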
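Material: CHO cell line with stable XBP1 luciferase reporter; schedule: 16-18 h cell attachment at 37 °C, then 6 h compound exposure; signal: glow luminescence from Steady-Glo reagent; medium: serum-containing F12 medium, 10% FBS; benchmarks: tunicamycin 10 µg/mL and vehicle-only wells; read-out: percent activation relative to tunicamycin reference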
CHOP UPR activ = activators of apoptotic CHOP UPR arm, primary screen, cell-based, CHO-CHOP luciferase reporter, luminescence, uHTS; UPR activation; percent of tunicamycin response over DMSO baseline; activation, % at 10 µM; actives 0.34% (n = 330,000);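 active = at 10 µM dose, activation of 40% or more, normalized to positive control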
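Evaluation: % reporter activation, DMSO baseline versus tunicamycin full activation; System: CHO-CHOP luciferase reporter cell line; Input: 500 cells/well; Incubation: 6 h compound treatment, 37 °C; Measured by: Steady-Glo luciferase luminescence; Dosing: one dose, 10 µM in 0.5% DMSO; Buffer or medium: F12 medium, 10% FBS; Benchmarks: positive tunicamycin 10 µg/mL, negative DMSO alone.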
CHOP inhibitor = inhibitors of CHOP promoter induction, primary screen, cell-based, unfolded protein response, luciferase reporter. CHO-K1 CHOP-promoter luciferase, tunicamycin-induced, 15-18 h. inhibition, % at 10 µM. actives 3.8% (n = 220,000). AID 2732, 2010;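 active = compounds that reduced the stress-induced luciferase reporter signal by more than about 70% of percent inhibition, limit read from the data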
697 NFkB inh = inhibitors of PMA/ionomycin-induced NF-kB reporter, 697 cells, primary screen, B-cell NF-kB inhibitor project, cell-based, luminescence, uHTS. 697 B-cell NF-kB luciferase reporter, 16 h. inhibition, % at 4 µM. actives 0.33% (n = 330,000); in the data active = inhibition above about 35%
UPR CHOP confirm = activators of apoptotic CHOP UPR arm, confirmation, cell-based, CHO-CHOP luciferase reporter, single concentration; shares compounds with CHOP UPR activ; CHO-CHOP cells, CHOP-luciferase reporter luminescence; percent of tunicamycin response, DMSO as zero; activation, % at 10 µM; actives 64% (n = 1,000); AID 463112, 2010; in the data active = activation above about 33%
Hits are given with their value; – = inactive; · = not tested or not shown. This excerpt belongs to a sample that is enriched for hits.

SMILES	Jurkat NFkB inh	XBP1 UPR activ	CHOP UPR activ	CHOP inhibitor	697 NFkB inh	UPR CHOP confirm
Cc1ccc(-c2nn3c(C)nnc3s2)cc1NC(=O)c1ccc(-c2ccc(Cl)cc2Cl)o1	–	51	46	81	–	35
O=C(NCc1ccc2c(c1)OCO2)c1nc(S(=O)(=O)Cc2ccccc2F)ncc1Cl	–	–	43	·	–	–
O=C(Nc1cccc(N2C(=O)C=CC2=O)c1)c1cccs1	–	–	124	·	–	–
COc1ccccc1N1CCN(Cc2cnc3ccc(Cl)cn23)CC1	–	–	–	·	–	·
CCS(=O)(=O)c1cc([N+](=O)[O-])c(Sc2ccccc2NC(C)=O)s1	–	–	59.3	–	–	–
CN1CCN(C(=O)CSc2nc(-c3ccco3)cc(C(F)(F)F)n2)CC1	–	–	–	–	–	·
COc1cccc(NC(=O)CN(C)C(=O)c2ccc3c(c2)S(=O)(=O)N=C2CCCCCN23)c1	–	–	–	·	–	·
COc1ccc(-c2cc(C(=O)N(C)Cc3ccc(F)cc3)c3ccccc3n2)cc1OC	–	–	–	·	–	·
CCOc1ccccc1NC(=O)CSc1nncc2ccccc12	–	–	–	·	–	·
O=C(Nc1ccc(Nc2ccccc2)cc1)C(Cl)Cl	–	–	–	–	–	·
CCOC(=O)c1cc(-c2ccc(/C=C3/C(=O)N(c4ccc(C(=O)O)cc4)N=C3C)o2)ccc1Cl	–	–	87.0	·	–	135.5
C=CCOC(=O)c1sc(NC(=O)c2ccc(OC)cc2)nc1C	–	–	43.2	–	–	–
O=c1[nH]c(CN2CCc3ccccc3C2)nc2ccccc12	–	–	–	–	–	·
CCCN1C/C(=C/c2ccc3c(c2)OCO3)C(=O)/C(=C/c2ccc3c(c2)OCO3)C1	–	–	55	97	–	115
COc1cccc(-c2nc(CS(=O)(=O)CC(=O)NCCN3CCOCC3)c(C)o2)c1	–	–	–	·	–	·
Cc1ccc(C)c2sc(N3CCN(C(=O)c4ccc([N+](=O)[O-])o4)CC3)nc12	–	–	82.8	·	–	60.8
CCC(C)NC(=O)C1CCN(S(=O)(=O)c2cc([N+](=O)[O-])ccc2Cl)CC1 (configuration not stated)	–	–	–	–	–	·
CCc1cc2c(=O)[nH]c(-c3ccccn3)nc2s1	–	–	289.7	–	–	246.7
CC(C)c1onc(C(=O)Nc2ccc3c(c2)OCO3)c1[N+](=O)[O-]	–	–	–	·	–	·
CC(C)c1nnc(NC(=O)c2nc(S(=O)(=O)Cc3ccccc3F)ncc2Cl)s1	–	–	56	·	–	–
CCCCOc1ccc(N2C(=O)CC(N(O)c3ccccc3)C2=O)cc1 (configuration not stated)	–	–	146.5	–	–	164.8
COc1ccccc1N1C(=O)C=C(Sc2nc(C)cc(C)n2)C1=O	–	–	61.6	–	–	56.1
CCCCOC(=O)n1c(=S)oc2cc(Cl)ccc21	–	–	–	–	–	·
COc1ccccc1N1CCN(S(=O)(=O)c2ccc(NC(C)=O)cc2)CC1	–	–	–	·	–	·
CCOC(=O)[C@H]1[C@H]2COc3ccc(C)cc3[C@@H]2N2C(=O)[C@@H](C)NC(=O)[C@@]12C	–	–	–	·	–	·
CSc1nnc(NC(=O)c2nc(S(=O)(=O)Cc3ccccc3F)ncc2Cl)s1	–	–	44	·	–	77
CC1=CC(=O)c2ccccc2C1=O	–	–	–	–	–	·

Assay outcomes from PubChem.
